From PubChem BioAssay
Calls of active or inactive are those of the source.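 Rule for the calls, unless noted: active = NADPH fluorescence slope more negative than the mean of all samples by about 3 SD, 99.7% confidence; inactive = the rest.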

Experiments:
[1] = inhibitors of TNFa-induced NFkB p65 translocation, primary screen, imaging, HUVEC, MLSMR starter and 10KST1 sets (AID 438;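 active = inhibition above 20% together with a positive visual image hit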;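 note: compound added about 3h40 before a 20 min TNFalpha stimulation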;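 for inhibition: signal is the nuclear over cytoplasmic p65 intensity ratio per well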); conditions: HUVEC TNFa-induced p65 nuclear translocation; cell count: measured here: nuclei count (cytotoxicity indicator), at 2.08 µM; inhibition: at 2 µM, stronger effect = higher value, 0% TNFa-plus-vehicle, 100% no-TNFa wells
[2] = reduction of polyQ htt aggregates in cells – imaging, exon1htt(103Q)mCFP cells, high-content imaging, primary screen (AID 483;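 active = visual image review flags a hit and inhibition of aggregation exceeds 20%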;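 note: compound exposure lasted 3 days before fixation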;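 for nuclei count: percent of the per-plate median nuclei count of sample wells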); conditions: exon1htt(103Q)mCFP cell line, aggregate imaging, at 2 µM; inhibition of aggregation: stronger effect = higher value; nuclei count: measured here: cell count, toxicity
[3] = endothelial E-selectin expression blockers – imaging, HUVEC, immunofluorescence, MLSMR starter and 10KST1 sets, primary screen (AID 487;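 active = visually confirmed hit in the image check and inhibition above 20%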;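 for inhibition: signal is fraction of cell area covered by stained E-selectin grains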;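 for nuclei count: 100% = median nuclei count of all wells on the same plate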); conditions: HUVEC TNFalpha-induced E-selectin immunofluorescence imaging, at 2 µM; inhibition: stronger effect = higher value; nuclei count: measured here: cell number, toxicity
[4] = biological target: Voltage-gated potassium channel subunit beta-2 (Rattus norvegicus) (UniProt P62483); experiment: inhibitors of rat Kvbeta2 reductase activity – biochemical, NADPH fluorescence, primary screen (AID 622;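 active = fluorescence slope higher than the sample average by over 3 SD, cut at about -0.22 in these data, passing the limit was not always enough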;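 note: slope of raw intensity against log time taken from 70 to 1610 s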); conditions: recombinant KvBeta, 4-cyanobenzaldehyde reduction, at 10 µM, stronger effect = higher value
Chain of Voltage-gated potassium channel subunit beta-2 (Rattus norvegicus) (P62483 whole entry, looked up): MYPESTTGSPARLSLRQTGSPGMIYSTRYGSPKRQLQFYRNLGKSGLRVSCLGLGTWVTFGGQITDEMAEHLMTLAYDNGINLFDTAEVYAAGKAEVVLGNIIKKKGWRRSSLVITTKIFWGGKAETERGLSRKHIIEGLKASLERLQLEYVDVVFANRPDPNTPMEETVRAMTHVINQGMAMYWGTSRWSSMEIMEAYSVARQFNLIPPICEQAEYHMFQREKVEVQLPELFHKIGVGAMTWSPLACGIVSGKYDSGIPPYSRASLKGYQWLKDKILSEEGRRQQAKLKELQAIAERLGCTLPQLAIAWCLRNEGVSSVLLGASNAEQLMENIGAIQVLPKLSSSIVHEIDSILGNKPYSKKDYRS

[5] = biological target: Voltage-gated potassium channel subunit beta-2 (Rattus norvegicus) (UniProt P62483); experiment: enhancers of rat Kvbeta2 NADPH turnover – biochemical, NADPH fluorescence, primary screen (AID 623); conditions: Recombinant KvBeta, NADPH fluorescence decrease slope, 10 min; at 10 µM; stronger effect = lower value;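 note: fluorescence intensity change per second fitted from 20 to 320 s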
[6] = biological target: Muscarinic acetylcholine receptor M4 (Homo sapiens) (UniProt P08173); experiment: M4-linked GIRK flux change, two-sided – cell-based, HEK293 M4/GIRK, thallium flux, BTC-AM, M4 allosteric agonist project, primary screen (AID 625;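 active = fluorescence slope after compound addition differing from the mean of all tested samples at 99.7% confidence, mostly higher but some lower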;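 note: thallium influx through GIRK channels coupled to M4 in HEK293 cells with BTC-AM dye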); conditions: at 10 µM, actives lie on both sides
Chain of Muscarinic acetylcholine receptor M4 (Homo sapiens) (P08173 whole entry, looked up): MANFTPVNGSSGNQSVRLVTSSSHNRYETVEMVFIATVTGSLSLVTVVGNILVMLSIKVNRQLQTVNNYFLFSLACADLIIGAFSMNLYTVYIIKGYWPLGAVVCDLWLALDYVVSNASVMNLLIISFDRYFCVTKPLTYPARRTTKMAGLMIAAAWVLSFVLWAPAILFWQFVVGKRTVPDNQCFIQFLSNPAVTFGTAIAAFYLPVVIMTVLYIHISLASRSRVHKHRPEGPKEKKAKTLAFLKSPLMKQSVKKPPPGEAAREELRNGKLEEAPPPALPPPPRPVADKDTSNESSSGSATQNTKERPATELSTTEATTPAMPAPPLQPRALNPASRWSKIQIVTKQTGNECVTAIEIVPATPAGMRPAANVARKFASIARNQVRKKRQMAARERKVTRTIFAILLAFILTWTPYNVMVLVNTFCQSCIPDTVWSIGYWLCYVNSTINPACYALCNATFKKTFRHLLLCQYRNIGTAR
Procedure, shortened: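 Material: HEK293 cells with M4 receptor and GIRK channels; Times: cells overnight at 37 °C, BTC-AM loading 1 h, reads 2 min total; Technique: kinetic BTC-AM fluorescence sampled at 1 Hz, 10 s pre-addition baseline; Read-out basis: slope over 15–24 s of trace normalized to starting intensity; Controls: carbachol positive, DMSO negative.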

[7] = blockers of RIG-like receptor reporter activation – cell-based, Sendai virus stimulus, luciferase, 10K MLSCN set, TLR/RLR signaling modifier project, primary screen (AID 602276;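 active = inhibition at or above 50% at 10 µM; inactive = inhibition below 50%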;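 note: firefly luciferase from ISG56 promoter only with Renilla not read in this screen; 0% = Sendai virus plus DMSO and 100% = medium plus DMSO without virus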); conditions: HEK293 RL24 IRF3 luciferase reporter, at 10 µM, stronger effect = higher value
[8] = TLR3 IRF3 reporter activation blockers – cell-based, poly I:C stimulus, luciferase, 10K MLSCN set, primary screen (AID 602277;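 active = inhibition of the reporter signal at or above 50%; inactive = inhibition below 50%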); conditions: HEK293-TLR3 RL24 IRF3 luciferase reporter, at 10 µM, stronger effect = higher value

For `CCOC(=O)NC(c1ccccc1)C1CCCCC1=O` (centres undefined), the cell count [1] was 486, the inhibition [1] was -3.4% (inactive) and the inhibition of aggregation [2] was -0.1% (inactive). For the same compound, the nuclei count [2] was 103%, the inhibition [3] was -25.5% (inactive) and the nuclei count [3] was 105%. For the same compound, the fluorescence slope [4] was -0.565 (inactive), the NADPH fluorescence slope [5] was 1e-05 (inactive) and the fluorescence slope [6] was 0.00674 (inactive). The inhibition [7] was 14.4% (inactive) and the inhibition [8] was 18.4% (inactive).

In the case of `CCOC(=O)CCCn1nc(C)n2c(cc3sccc32)c1=O`, the cell count [1] is reported as 563, the inhibition [1] is reported as -3.2% (inactive) and the inhibition of aggregation [2] is reported as -1.6% (inactive). For the same compound, the nuclei count [2] was 119%, the inhibition [3] was -28.3% (inactive) and the nuclei count [3] was 119%. The fluorescence slope [4] was -0.406 (inactive), the NADPH fluorescence slope [5] was 8.7e-05 (inactive) and the fluorescence slope [6] was 0.00716 (inactive). The inhibition [7] was -11.6% (inactive) and the inhibition [8] was -28.8% (inactive).

With `COc1ccc(Cl)cc1C(=O)n1nc(C)cc1C` the cell count [1] was 346, the inhibition [1] was -3.3% (inactive) and the inhibition of aggregation [2] was -15% (inactive). For the same compound, the nuclei count [2] was 106%, the inhibition [3] was -31% (inactive) and the nuclei count [3] was 118%. The fluorescence slope [4] was -0.355 (inactive), the NADPH fluorescence slope [5] was -1.5e-05 (inactive) and the fluorescence slope [6] was 0.00581 (inactive). For the same compound, the inhibition [7] was -16.7% (inactive) and the inhibition [8] was -14.6% (inactive).

In the case of `CCOc1cc(S(=O)(=O)NCc2ccccn2)c(C)cc1C`, the cell count [1] is reported as 412, the inhibition [1] is reported as -15.9% (inactive) and the inhibition of aggregation [2] is reported as -0.5% (inactive). The nuclei count [2] was 112%, the inhibition [3] was -20% (inactive) and the nuclei count [3] was 68.1%. The fluorescence slope [4] was -0.44 (inactive), the NADPH fluorescence slope [5] was -3.9e-05 (inactive) and the fluorescence slope [6] was 0.0075 (inactive). The inhibition [7] was 8.05% (inactive) and the inhibition [8] was 20.9% (inactive).

In the case of `CCN1C(=O)N(CC)C2C1N(C(C)=O)C(=O)N2C(C)=O` (centres undefined), the cell count [1] is reported as 373, the inhibition [1] is reported as 3.7% (inactive) and the inhibition of aggregation [2] is reported as 0.2% (inactive). The nuclei count [2] was 115%, the inhibition [3] was -9.3% (inactive) and the nuclei count [3] was 117%. The fluorescence slope [4] was -0.579 (inactive), the NADPH fluorescence slope [5] was -6.5e-05 (inactive) and the fluorescence slope [6] was 0.0074 (inactive). The inhibition [7] was 13.4% (inactive) and the inhibition [8] was 16.9% (inactive).

With `COc1cc(-c2nnc(SCC(=O)c3ccc(C)cc3)o2)cc(OC)c1OC` the cell count [1] was 378, the inhibition [1] was 1.7% (inactive) and the inhibition of aggregation [2] was -8.1% (inactive). The nuclei count [2] was 87.7%, the inhibition [3] was 28.9% (inactive) and the nuclei count [3] was 83.6%. The fluorescence slope [4] was -0.607 (inactive), the NADPH fluorescence slope [5] was 2.5e-05 (inactive) and the fluorescence slope [6] was 0.00366 (inactive). The inhibition [7] was -8.63% (inactive) and the inhibition [8] was -7.77% (inactive).

In the case of `O=C(c1ccc(NS(=O)(=O)c2cccs2)cc1)N1CCCCC1`, the cell count [1] is reported as 287, the inhibition [1] is reported as 5% (inactive) and the inhibition of aggregation [2] is reported as -0.8% (inactive). The nuclei count [2] was 74.9%, the inhibition [3] was -31.7% (inactive) and the nuclei count [3] was 96.5%. For the same compound, the fluorescence slope [4] was -0.474 (inactive), the NADPH fluorescence slope [5] was -3.6e-05 (inactive) and the fluorescence slope [6] was 0.00524 (inactive). For the same compound, the inhibition [7] was 0.00146% (inactive) and the inhibition [8] was -12.6% (inactive).

With `CC1(C)Cc2noc(N)c2C(C)(C)N1OC(=O)c1ccco1` the cell count [1] was 295, the inhibition [1] was -6.6% (inactive) and the inhibition of aggregation [2] was 21.5% (inactive). For the same compound, the nuclei count [2] was 87.2%, the inhibition [3] was -89.1% (inactive) and the nuclei count [3] was 88.4%. The fluorescence slope [4] was -0.474 (inactive), the NADPH fluorescence slope [5] was 2.9e-05 (inactive) and the fluorescence slope [6] was 0.00628 (inactive). For the same compound, the inhibition [7] was 16.2% (inactive) and the inhibition [8] was 23.5% (inactive).

In the case of `O=C1CC(c2ccco2)CC(O)=C1C=NCCN1CCNCC1` (centres undefined), the cell count [1] is reported as 315, the inhibition [1] is reported as -8.1% (inactive) and the inhibition of aggregation [2] is reported as -0.5% (inactive). The nuclei count [2] was 114%, the inhibition [3] was -35% (inactive) and the nuclei count [3] was 122%. The fluorescence slope [4] was -0.595 (inactive), the NADPH fluorescence slope [5] was 9e-06 (inactive) and the fluorescence slope [6] was 0.00594 (inactive). The inhibition [7] was 22.6% (inactive) and the inhibition [8] was 31.6% (inactive).

In the case of `N#CC1=C(N)Oc2n[nH]c(-c3cccs3)c2C1c1cccs1` (centres undefined), the cell count [1] is reported as 562, the inhibition [1] is reported as -15.3% (inactive) and the inhibition of aggregation [2] is reported as 4.7% (inactive). The nuclei count [2] was 99.1%, the inhibition [3] was -80.1% (inactive) and the nuclei count [3] was 113%. The fluorescence slope [4] was -0.396 (inactive), the NADPH fluorescence slope [5] was -1.8e-05 (inactive) and the fluorescence slope [6] was 0.00605 (inactive). The inhibition [7] was 13.4% (inactive) and the inhibition [8] was 17.8% (inactive).

In the case of `Cc1ccc(C2CC(c3cccc(Br)c3)Nc3nnnn32)cc1` (centres undefined), the cell count [1] is reported as 460, the inhibition [1] is reported as -10% (inactive) and the inhibition of aggregation [2] is reported as -4.9% (inactive). The nuclei count [2] was 90.9%, the inhibition [3] was -1.3% (inactive) and the nuclei count [3] was 79.9%. For the same compound, the fluorescence slope [4] was -0.579 (inactive), the NADPH fluorescence slope [5] was 1.4e-05 (inactive) and the fluorescence slope [6] was 0.00604 (inactive). For the same compound, the inhibition [7] was 25.2% (inactive) and the inhibition [8] was 26% (inactive).

In the case of `CN1CCCC(OC(=O)COc2ccc(Br)cc2)C1` (centres undefined), the cell count [1] is reported as 430, the inhibition [1] is reported as -3.5% (inactive) and the inhibition of aggregation [2] is reported as 2.1% (inactive). For the same compound, the nuclei count [2] was 97%, the inhibition [3] was -63.5% (inactive) and the nuclei count [3] was 87.2%. The fluorescence slope [4] was -0.489 (inactive), the NADPH fluorescence slope [5] was 0.000124 (inactive) and the fluorescence slope [6] was 0.0054 (inactive). The inhibition [7] was -9.52% (inactive) and the inhibition [8] was -1.12% (inactive).

For `CCOP(=O)(c1ccc(N(C)C)cc1)C(O)c1cc(OC)c(OC)c(OC)c1` (centres undefined), the cell count [1] was 713, the inhibition [1] was -0.6% (inactive) and the inhibition of aggregation [2] was 0% (inactive). The nuclei count [2] was 113%, the inhibition [3] was 10.2% (inactive) and the nuclei count [3] was 103%. For the same compound, the fluorescence slope [4] was -0.455 (inactive), the NADPH fluorescence slope [5] was -4.5e-05 (inactive) and the fluorescence slope [6] was 0.00563 (inactive). For the same compound, the inhibition [7] was 4.26% (inactive) and the inhibition [8] was 21% (inactive).

With `Cn1c(=O)[nH]c(=O)c2[nH]c(CN3CCN(C(=O)c4ccco4)CC3)nc21` the cell count [1] was 418, the inhibition [1] was -2.3% (inactive) and the inhibition of aggregation [2] was -1.2% (inactive). The nuclei count [2] was 124%, the inhibition [3] was -5.3% (inactive) and the nuclei count [3] was 131%. For the same compound, the fluorescence slope [4] was -0.54 (inactive), the NADPH fluorescence slope [5] was -1.3e-05 (inactive) and the fluorescence slope [6] was 0.00483 (inactive). For the same compound, the inhibition [7] was 1.74% (inactive) and the inhibition [8] was 11% (inactive).

With `C#CCN1C(=O)C(O)(CC(=O)c2cccc(OC)c2)c2ccccc21` (centres undefined) the cell count [1] was 429, the inhibition [1] was 1.2% (inactive) and the inhibition of aggregation [2] was -0.5% (inactive). The nuclei count [2] was 96.2%, the inhibition [3] was -130% (inactive) and the nuclei count [3] was 163%. The fluorescence slope [4] was -0.337 (inactive), the NADPH fluorescence slope [5] was -6.5e-05 (inactive) and the fluorescence slope [6] was 0.00596 (inactive). The inhibition [7] was 10.4% (inactive) and the inhibition [8] was 14.1% (inactive).

In the case of `CCCS(=O)(=O)N1CCN(C(=O)CCC2CCCC2)CC1`, the cell count [1] is reported as 222, the inhibition [1] is reported as 8.5% (inactive) and the inhibition of aggregation [2] is reported as 15.8% (inactive). The nuclei count [2] was 77.9%, the inhibition [3] was -18.1% (inactive) and the nuclei count [3] was 148%. For the same compound, the fluorescence slope [4] was -0.435 (inactive), the NADPH fluorescence slope [5] was -3.3e-05 (inactive) and the fluorescence slope [6] was 0.00496 (inactive). The inhibition [7] was 10.9% (inactive) and the inhibition [8] was 17.4% (inactive).

With `CN(C)S(=O)(=O)c1ccc(S(=O)(=O)Nc2ccc3c(c2)oc2ccccc23)cc1` the cell count [1] was 414, the inhibition [1] was -7.9% (inactive) and the inhibition of aggregation [2] was -3.8% (inactive). The nuclei count [2] was 107%, the inhibition [3] was 4.6% (inactive) and the nuclei count [3] was 92%. The fluorescence slope [4] was -0.54 (inactive), the NADPH fluorescence slope [5] was -5.2e-05 (inactive) and the fluorescence slope [6] was 0.00569 (inactive). The inhibition [7] was -8.93% (inactive) and the inhibition [8] was -1.94% (inactive).

With `COc1ccc(Cn2c(C)nc3c(c2=O)c2nc4ccccc4nc2n3Cc2ccco2)cc1` the cell count [1] was 375, the inhibition [1] was -0.6% (inactive) and the inhibition of aggregation [2] was -1.8% (inactive). For the same compound, the nuclei count [2] was 100%, the inhibition [3] was -42.4% (inactive) and the nuclei count [3] was 119%. The fluorescence slope [4] was -0.368 (inactive), the NADPH fluorescence slope [5] was -4.4e-06 (inactive) and the fluorescence slope [6] was 0.00431 (inactive). For the same compound, the inhibition [7] was 23.6% (inactive) and the inhibition [8] was 9.91% (inactive).

With `COc1ccc2c(c1)c1c(n2C(C)=O)C(OC(C)=O)=NCC1` the cell count [1] was 904, the inhibition [1] was -1.4% (inactive) and the inhibition of aggregation [2] was -12.8% (inactive). For the same compound, the nuclei count [2] was 101%, the inhibition [3] was -98.4% (inactive) and the nuclei count [3] was 128%. For the same compound, the fluorescence slope [4] was -0.166 (active), the NADPH fluorescence slope [5] was -2.6e-05 (inactive) and the fluorescence slope [6] was 0.00438 (inactive). For the same compound, the inhibition [7] was 13.2% (inactive) and the inhibition [8] was -6.44% (inactive).
